Screens as filed in PubChem.
This is a sample that favours compounds with a hit; in the whole collection about 1.7% have one here.
TPT1 inhibitor: Candida albicans TPT1 enzyme inhibitors, primary screen, biochemical, fluorescence polarization. tRNA 2'-phosphotransferase TPT1 (Candida albicans SC5314). recombinant caTPT1, FP RNA substrate dephosphorylation. inhibition, % at 5 µM. 300,000 compounds, 0.81% hits;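 active means inhibition above the mean of all tested compounds plus 3 SD, set per screening campaign, cut at about 24% in these data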
CSN inh: inhibitors of CSN-mediated cullin deneddylation, primary screen, biochemical, fluorescence polarization, uHTS; inhibition, % at 12.5 µM; Purified CSN, SCF-Nedd8-OG deneddylation; 360,000 compounds, 0.38% hits;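 active means pattern-corrected inhibition above about 35%, with an unprinted fluorescence ratio check between 0.5 and 1.5, limit read from the data, passing the limit was not always enough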
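Schedule: reaction 90 min, room temperature / Assay system: HEK293T-derived human Csn5 enzyme / Input: Csn5 at 0.24 nM final / Measure: inhibition of Csn5 cleavage, % / Control set: substrate-only high control, full reaction low control / Technique: fluorescence polarization of the substrate / Buffer or medium: Tris/NaCl/DTT buffer, pH 7.5 / Reagent: SCFSkp2-Nedd8OG substrate at 10 nM final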
IDE cell activ: human IDE activators in live cells, primary screen, fluorescence polarization, HEK cells, FAbeta-B substrate; Insulin-degrading enzyme (Homo sapiens), P14735; FAbeta-B cleavage; 0% vehicle, 100% cell-free pure enzyme wells; activation, % at 5.96 µM; 340,000 compounds, 0.073% hits; AID 493087, 2011;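 active means activation above the mean of all tested compounds plus 3 SD, set per screening campaign, cut at about 17% in these data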
Rpn11 block: Rpn11 (PSMD14) deubiquitinase inhibitors, primary screen, biochemical, fluorescence polarization, uHTS; 26S proteasome non-ATPase regulatory subunit 14 (Homo sapiens), O00487; human 26S proteasome, Ub4-pepOG fluorescence polarization; 20S core pre-blocked with epoxomicin; inhibition, % at 20 µM; 360,000 compounds, 0.59% hits; AID 588493, 2011;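 active means inhibition at 20 µM, scaled to each plate's controls, above about 33%, limit read from the data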
IDE cell inh: human IDE inhibitors in live cells, primary screen, fluorescence polarization, HEK cells, FAbetaB substrate | Insulin-degrading enzyme (Homo sapiens), P14735 | 320,000 compounds, 0.41% hits | FAbetaB cleavage | inhibition, % at 5.59 µM;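 active means percent inhibition above the average of all tested compounds plus 3 SD, set per screening campaign, cut at about 16% in these data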;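 further: IDE supplied by intact live HEK cells; FP after avidin binding of uncleaved biotin substrate so inhibition keeps polarization high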
HNF4A DNA FP: change in binding of human HNF4A to DNA, primary screen, biochemical, fluorescence polarization, FITC-DNA. Hepatocyte nuclear factor 4-alpha (Homo sapiens), P41235. 1 h. activity change, % at 10 µM. 360,000 compounds, 0.3% hits. AID 1224865, 2016; in the data active means activity change above about 30%, passing the limit was not always enough
Rpn11 inh conf: Rpn11 (PSMD14) deubiquitinase inhibitors, confirmation, biochemical, fluorescence polarization, single concentration | shares compounds with Rpn11 block | purified human 26S proteasome, Ub4-pepOG fluorescence polarization; proteasome pretreated with epoxomicin | inhibition, % at 20 µM | 1,900 compounds, 29% hits | AID 602318, 2012
MMP-2 counter-1: MMP-2 enzyme inhibition, confirmation, counter-screen for RPN11 inhibitor project, biochemical, fluorescence, single concentration; shares compounds with Rpn11 block; recombinant MMP-2, FRET peptide cleavage fluorescence; inhibition, % at 20 µM; 1,900 compounds, 4% hits;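 further: human MMP-2 activated beforehand with APMA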
Target sequence (P08253 whole entry, looked up): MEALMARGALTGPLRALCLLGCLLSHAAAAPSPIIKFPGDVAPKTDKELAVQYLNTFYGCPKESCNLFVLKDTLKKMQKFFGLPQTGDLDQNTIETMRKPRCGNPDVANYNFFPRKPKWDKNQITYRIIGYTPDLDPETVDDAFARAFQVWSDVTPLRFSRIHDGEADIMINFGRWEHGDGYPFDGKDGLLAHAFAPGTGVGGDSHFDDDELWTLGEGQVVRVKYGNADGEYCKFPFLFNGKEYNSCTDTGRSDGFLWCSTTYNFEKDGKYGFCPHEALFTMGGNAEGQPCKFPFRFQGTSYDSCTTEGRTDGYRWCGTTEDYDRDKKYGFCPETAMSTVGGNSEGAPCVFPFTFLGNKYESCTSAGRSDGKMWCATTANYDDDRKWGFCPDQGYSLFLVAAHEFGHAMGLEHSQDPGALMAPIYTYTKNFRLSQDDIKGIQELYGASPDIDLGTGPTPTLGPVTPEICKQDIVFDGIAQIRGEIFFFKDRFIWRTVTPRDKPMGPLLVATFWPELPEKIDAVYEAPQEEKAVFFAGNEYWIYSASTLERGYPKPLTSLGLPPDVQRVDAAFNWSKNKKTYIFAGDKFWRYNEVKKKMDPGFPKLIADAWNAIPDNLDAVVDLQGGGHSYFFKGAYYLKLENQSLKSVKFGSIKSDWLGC
Thrombin inh: bovine thrombin protease inhibition, confirmation, counter-screen for Rpn11 inhibitor project, biochemical, fluorescence polarization, single concentration; shares compounds with Rpn11 block; bovine thrombin cleavage of Ub4-pepOG; inhibition, % at 20 µM; 1,900 compounds, 13% hits;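 active means mean inhibition at least 40% at 20 µM, or signal 3 deviations below plate average, so some actives read negative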
CSN5 deneddyl: Csn5 deneddylation inhibitors, confirmation, biochemical, fluorescence polarization, single concentration, SCF-Nedd8OG substrate. inhibition, % at 16.6 µM. shares compounds with CSN inh. Csn5 deneddylation of SCF-Nedd8OG, 90 min. 540 compounds, 62% hits; in the data active means inhibition above about 50%
MMP-2 counter-2: MMP-2 protease inhibition counter-screen, confirmation, counter-screen for CSN deneddylation inhibitor project, biochemical, fluorescence, single concentration; shares compounds with CSN inh; recombinant MMP-2, FRET substrate fluorescence, 60 min; inhibition, % at 16.6 µM; 540 compounds, 33% hits; AID 720655, 2013;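 active means corrected plate-normalized z-score of 5 or more, or -5 or less, or inhibition of 15% or more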
Thrombin cntr: counter-screen for CSN deneddylation inhibitors: bovine thrombin inhibition. shares compounds with CSN inh. bovine thrombin cleavage of Ub4-pepOG, fluorescence polarization. inhibition, % at 16.6 µM. 540 compounds, 49% hits. AID 720656;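 active means inhibition at or above a set limit, with a fluorescence interference ratio between 0.5 and a set maximum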
A number is an active result. Unless noted, no stated cut-off is given here; in the data, active means inhibition above about 40%; inactive means the rest.

`COc1cc(Cl)cc(/C=N\NC(=O)c2ccc3c(c2)OCO3)c1O` gave CSN inh 99.3, Rpn11 block 97.3, HNF4A DNA FP inactive, Rpn11 inh conf 134.1, MMP-2 counter-1 inactive, Thrombin inh 75.9, CSN5 deneddyl inactive, MMP-2 counter-2 23.5 and Thrombin cntr inactive.
Cc1cc(C)c2nc(N3C(=O)C(O)=C(C(=O)c4ccco4)C3c3ccco3)sc2c1 (stereo not given) was read as TPT1 inhibitor inactive, CSN inh 35.0, IDE cell activ inactive, Rpn11 block 39.3, IDE cell inh inactive, HNF4A DNA FP inactive, Rpn11 inh conf inactive, MMP-2 counter-1 inactive, Thrombin inh inactive, MMP-2 counter-2 inactive and Thrombin cntr inactive.
Screening COc1ccc2nc(C)cc(N/N=C/c3ccc(F)cc3)c2c1 returned TPT1 inhibitor inactive, CSN inh 44.7, IDE cell activ inactive, Rpn11 block 69.4, IDE cell inh inactive, HNF4A DNA FP inactive, Rpn11 inh conf inactive, MMP-2 counter-1 inactive, Thrombin inh inactive, CSN5 deneddyl 92.5, MMP-2 counter-2 15.6 and Thrombin cntr inactive.
For S=c1[nH]nc(-c2cc(-c3ccccc3)n[nH]2)n1/N=C/c1ccc(Br)s1 the results were TPT1 inhibitor inactive, CSN inh 35.8, IDE cell activ inactive, Rpn11 block active, IDE cell inh inactive, HNF4A DNA FP inactive, Rpn11 inh conf 91.4, MMP-2 counter-1 inactive, Thrombin inh 48.8, CSN5 deneddyl 82.1, MMP-2 counter-2 20.5 and Thrombin cntr inactive.
`CC[n+]1ccccc1/C=C/c1ccc(N(C)C)cc1` gave CSN inh 38.4, IDE cell activ inactive, Rpn11 block 95.5, HNF4A DNA FP 50.4, Rpn11 inh conf 83.9, MMP-2 counter-1 inactive, Thrombin inh 87.6, CSN5 deneddyl 64.7, MMP-2 counter-2 -73.2 and Thrombin cntr 45.6.
For O=C(COc1ccc([N+](=O)[O-])cc1)NC(=O)NC1CCS(=O)(=O)C1 (stereo not given) the results were CSN inh inactive, IDE cell activ inactive, Rpn11 block inactive and HNF4A DNA FP inactive.
For COc1cc(N(C)C)ccc1C=c1c2ccccc2n2c1cc(-c1ccccc1)[n+]2C the results were CSN inh 71.2, IDE cell activ inactive, Rpn11 block 114.8, HNF4A DNA FP inactive, Rpn11 inh conf 97.9, MMP-2 counter-1 inactive, Thrombin inh 82.4, CSN5 deneddyl inactive, MMP-2 counter-2 72.8 and Thrombin cntr 56.5.
`O=C1c2ccccc2C(=O)N1CCCCN(C(=O)c1ccco1)c1ccc(Cl)cc1` gave TPT1 inhibitor inactive, CSN inh inactive, IDE cell activ inactive, Rpn11 block inactive, IDE cell inh inactive and HNF4A DNA FP inactive.
O=Cc1cc2cc3c(cc2nc1Cl)OCCO3 was read as TPT1 inhibitor inactive and IDE cell inh inactive.
CC(=O)NC1=NC(=O)/C(=C/c2cc(C)n(-c3cccc(C(=O)O)c3)c2C)S1 was read as CSN inh 60.7, Rpn11 block 136.1, HNF4A DNA FP 49.3, Rpn11 inh conf active, MMP-2 counter-1 40.4, Thrombin inh 136.5, CSN5 deneddyl inactive, MMP-2 counter-2 15.8 and Thrombin cntr 52.9.
`O=C(O)CCCCCN1C(=O)/C(=C/c2cn(-c3ccccc3)nc2-c2cccs2)SC1=S` gave CSN inh 91.9, IDE cell activ inactive, Rpn11 block 50.7, HNF4A DNA FP inactive, Rpn11 inh conf 84.0, MMP-2 counter-1 inactive, Thrombin inh 47.6, CSN5 deneddyl 82.1, MMP-2 counter-2 inactive and Thrombin cntr 21.8.
`COc1ccc(C(=O)N2CCc3ccccc3C2)cc1S(=O)(=O)N1CCCC1` gave CSN inh inactive, Rpn11 block inactive and HNF4A DNA FP inactive.
Screening CCCCNC(=O)C1(C)CCCCN1Cc1ccc(OCc2ccccc2)cc1 (stereo not given) returned CSN inh inactive, Rpn11 block inactive and HNF4A DNA FP inactive.
For Cc1ccc(S(=O)(=O)Oc2ccc(/C=C3/C(=N)N4C(=NC3=O)SN=C4S(C)(=O)=O)cc2)cc1 the results were TPT1 inhibitor inactive, CSN inh inactive, IDE cell activ inactive, Rpn11 block inactive, IDE cell inh inactive and HNF4A DNA FP inactive.
`Cc1cc(N2CCN(c3ccc([N+](=O)[O-])c4cccnc34)CC2)c2ccccc2n1` gave TPT1 inhibitor inactive, CSN inh 59.4, IDE cell activ inactive, Rpn11 block 45.4, IDE cell inh inactive, HNF4A DNA FP inactive, Rpn11 inh conf 48.5, MMP-2 counter-1 inactive, Thrombin inh inactive, CSN5 deneddyl 105.2, MMP-2 counter-2 inactive and Thrombin cntr inactive.
